Measured values taken from ChEMBL document CHEMBL2424622, “Development of amino-pyrimidine inhibitors of c-Jun N-terminal kinase (JNK): kinase profiling guided optimization of a 1,2,3-benzotriazole lead” (Bioorg Med Chem Lett, 2013).

What was measured:
[1] = target: ALK tyrosine kinase receptor (Homo sapiens) (UniProt Q9UM73); assay: Competitive binding affinity to ALK (unknown origin) at 10 uM in presence of ATP relative to control
[2] = target: Maternal embryonic leucine zipper kinase (Homo sapiens) (UniProt Q14680); assay: Competitive binding affinity to MELK (unknown origin) at 10 uM in presence of ATP relative to control
Chain of Maternal embryonic leucine zipper kinase (Homo sapiens) (Q14680 whole entry, looked up): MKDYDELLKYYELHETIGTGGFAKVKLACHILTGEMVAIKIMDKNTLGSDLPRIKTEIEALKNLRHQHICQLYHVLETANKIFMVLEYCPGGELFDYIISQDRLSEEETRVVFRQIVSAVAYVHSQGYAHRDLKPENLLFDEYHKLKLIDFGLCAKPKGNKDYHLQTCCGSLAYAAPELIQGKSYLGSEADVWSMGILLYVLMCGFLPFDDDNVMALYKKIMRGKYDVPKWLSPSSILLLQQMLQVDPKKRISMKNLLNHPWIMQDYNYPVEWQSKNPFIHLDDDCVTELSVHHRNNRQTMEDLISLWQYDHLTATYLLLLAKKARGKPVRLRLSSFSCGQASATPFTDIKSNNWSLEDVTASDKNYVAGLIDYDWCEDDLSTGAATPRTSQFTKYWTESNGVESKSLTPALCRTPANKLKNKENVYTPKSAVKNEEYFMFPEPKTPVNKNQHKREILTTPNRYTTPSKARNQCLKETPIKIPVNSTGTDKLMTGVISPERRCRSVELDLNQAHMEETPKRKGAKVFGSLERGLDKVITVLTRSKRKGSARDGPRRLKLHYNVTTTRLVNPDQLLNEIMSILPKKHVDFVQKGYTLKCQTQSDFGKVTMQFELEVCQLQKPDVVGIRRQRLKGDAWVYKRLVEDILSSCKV

[3] = system: Fibroblast growth factor receptor 3 (Homo sapiens), P22607 [G697C]; assay: Competitive binding affinity to FGFR3 G697C mutant (unknown origin) at 10 uM in presence of ATP relative to control
How it was run: (§1)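 In vitro ATP-site competition binding assay, part of profiling against a diverse panel of 128 kinases. Each compound was tested at a single concentration of 10 µM. Kinome selectivity was summarized as S15 selectivity scores.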

[4] = species: Homo sapiens; assay: Competitive binding affinity to EGFR E746 to A750 deletion mutant (unknown origin) at 10 uM in presence of ATP relative to control
How it was run: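 Screened at 10 µM in an in vitro ATP-site competition binding assay across a diverse panel of 128 kinases, with this kinase as one panel member. Readout is binding relative to control.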

[5] = target: T1, Activin receptor type-1B (Homo sapiens) (UniProt P36896); assay: Competitive binding affinity to ACVR1B (unknown origin) at 10 uM in presence of ATP relative to control
T1 sequence (whole entry): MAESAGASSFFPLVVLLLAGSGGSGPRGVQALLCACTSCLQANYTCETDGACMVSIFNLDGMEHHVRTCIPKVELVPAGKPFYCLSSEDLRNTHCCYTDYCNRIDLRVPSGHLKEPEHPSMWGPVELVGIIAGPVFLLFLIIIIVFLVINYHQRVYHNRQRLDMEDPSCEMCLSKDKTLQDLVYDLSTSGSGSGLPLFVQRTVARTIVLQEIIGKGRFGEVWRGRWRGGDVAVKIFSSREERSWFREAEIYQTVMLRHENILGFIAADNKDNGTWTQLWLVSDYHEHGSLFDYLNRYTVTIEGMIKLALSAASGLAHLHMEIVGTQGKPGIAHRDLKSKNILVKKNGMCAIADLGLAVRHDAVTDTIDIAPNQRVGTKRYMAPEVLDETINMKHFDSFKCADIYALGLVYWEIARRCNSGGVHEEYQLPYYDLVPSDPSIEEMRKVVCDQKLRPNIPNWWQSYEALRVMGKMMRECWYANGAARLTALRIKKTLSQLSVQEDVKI

[6] = target: Casein kinase I isoform delta (Homo sapiens) (UniProt P48730); assay: Competitive binding affinity to CSNK1D (unknown origin) at 10 uM in presence of ATP relative to control
Chain of Casein kinase I isoform delta (Homo sapiens) (P48730 whole entry, looked up, canonical isoform): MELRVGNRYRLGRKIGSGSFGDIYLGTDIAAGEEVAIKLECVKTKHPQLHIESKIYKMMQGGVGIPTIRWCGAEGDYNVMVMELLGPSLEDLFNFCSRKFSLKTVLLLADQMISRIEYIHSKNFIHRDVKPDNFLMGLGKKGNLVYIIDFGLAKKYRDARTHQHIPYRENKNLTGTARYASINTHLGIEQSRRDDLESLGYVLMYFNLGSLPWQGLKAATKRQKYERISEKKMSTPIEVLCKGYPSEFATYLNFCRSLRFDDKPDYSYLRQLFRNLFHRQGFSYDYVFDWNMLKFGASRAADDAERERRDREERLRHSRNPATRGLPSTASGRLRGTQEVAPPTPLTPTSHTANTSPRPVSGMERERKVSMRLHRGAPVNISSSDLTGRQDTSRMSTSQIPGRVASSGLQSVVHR

[7] = target: T2, Ephrin type-B receptor 2 (Homo sapiens) (UniProt P29323); assay: Competitive binding affinity to EPHB2 (unknown origin) at 10 uM in presence of ATP relative to control; how it was run: as §1
T2 sequence (whole entry): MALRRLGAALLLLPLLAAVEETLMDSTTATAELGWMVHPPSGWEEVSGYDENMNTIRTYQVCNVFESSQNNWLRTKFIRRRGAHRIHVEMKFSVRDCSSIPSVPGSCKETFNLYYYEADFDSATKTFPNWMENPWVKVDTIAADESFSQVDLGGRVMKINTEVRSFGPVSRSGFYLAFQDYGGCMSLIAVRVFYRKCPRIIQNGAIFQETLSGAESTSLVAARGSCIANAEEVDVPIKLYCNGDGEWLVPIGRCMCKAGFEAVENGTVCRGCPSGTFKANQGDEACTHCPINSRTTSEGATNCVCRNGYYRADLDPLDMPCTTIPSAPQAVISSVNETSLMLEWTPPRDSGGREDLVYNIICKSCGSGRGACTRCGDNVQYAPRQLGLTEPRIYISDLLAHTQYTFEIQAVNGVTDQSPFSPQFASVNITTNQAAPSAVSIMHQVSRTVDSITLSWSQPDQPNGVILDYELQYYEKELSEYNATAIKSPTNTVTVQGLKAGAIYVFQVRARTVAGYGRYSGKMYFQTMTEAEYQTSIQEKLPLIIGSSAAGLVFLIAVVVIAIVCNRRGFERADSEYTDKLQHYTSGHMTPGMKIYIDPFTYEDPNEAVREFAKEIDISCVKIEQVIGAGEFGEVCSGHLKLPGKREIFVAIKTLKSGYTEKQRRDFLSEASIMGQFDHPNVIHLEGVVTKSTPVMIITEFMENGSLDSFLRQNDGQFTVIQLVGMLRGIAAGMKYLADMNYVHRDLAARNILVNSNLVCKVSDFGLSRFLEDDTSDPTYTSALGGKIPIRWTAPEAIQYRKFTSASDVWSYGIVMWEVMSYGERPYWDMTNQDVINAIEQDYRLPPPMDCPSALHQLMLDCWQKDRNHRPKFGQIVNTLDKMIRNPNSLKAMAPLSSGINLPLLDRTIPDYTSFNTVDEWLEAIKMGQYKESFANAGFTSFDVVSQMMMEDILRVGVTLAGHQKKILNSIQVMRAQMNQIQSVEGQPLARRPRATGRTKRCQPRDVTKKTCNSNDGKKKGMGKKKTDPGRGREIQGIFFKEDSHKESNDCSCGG

[8] = target: Mitogen-activated protein kinase kinase kinase 12 (DLK) (Homo sapiens) (UniProt Q12852); assay: Competitive binding affinity to DLK (unknown origin) at 10 uM in presence of ATP relative to control
[9] = target: Ribosomal protein S6 kinase alpha-4 (Homo sapiens) (UniProt O75676); assay: Competitive binding affinity to RPS6KA4 kinase domain 2 (unknown origin) at 10 uM in presence of ATP relative to control
Chain of Ribosomal protein S6 kinase alpha-4 (Homo sapiens) (O75676 whole entry, looked up, the tested form may be a part): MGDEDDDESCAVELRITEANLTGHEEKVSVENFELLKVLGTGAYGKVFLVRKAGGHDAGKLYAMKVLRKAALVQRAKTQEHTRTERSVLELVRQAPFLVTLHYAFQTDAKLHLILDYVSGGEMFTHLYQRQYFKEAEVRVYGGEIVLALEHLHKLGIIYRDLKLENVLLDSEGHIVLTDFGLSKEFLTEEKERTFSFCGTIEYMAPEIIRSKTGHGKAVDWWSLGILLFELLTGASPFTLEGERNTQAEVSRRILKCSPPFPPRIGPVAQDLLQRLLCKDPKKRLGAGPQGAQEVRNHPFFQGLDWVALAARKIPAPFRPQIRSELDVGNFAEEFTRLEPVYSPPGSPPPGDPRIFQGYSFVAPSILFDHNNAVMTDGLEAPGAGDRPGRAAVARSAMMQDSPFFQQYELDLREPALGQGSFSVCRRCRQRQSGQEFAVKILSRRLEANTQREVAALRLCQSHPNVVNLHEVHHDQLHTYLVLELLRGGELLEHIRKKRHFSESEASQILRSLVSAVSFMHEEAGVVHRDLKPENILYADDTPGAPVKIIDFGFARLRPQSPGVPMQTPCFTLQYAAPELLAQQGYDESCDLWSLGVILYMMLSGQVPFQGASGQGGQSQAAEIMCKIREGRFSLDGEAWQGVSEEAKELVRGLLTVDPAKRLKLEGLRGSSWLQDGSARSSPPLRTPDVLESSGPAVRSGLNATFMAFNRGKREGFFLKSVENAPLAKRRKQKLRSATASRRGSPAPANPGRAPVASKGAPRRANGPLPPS

[10] = target: Cyclin-dependent kinase 17 (Homo sapiens) (UniProt Q00537); assay: Competitive binding affinity to PCTK2 (unknown origin) at 10 uM in presence of ATP relative to control
Chain of Cyclin-dependent kinase 17 (Homo sapiens) (Q00537 whole entry, looked up): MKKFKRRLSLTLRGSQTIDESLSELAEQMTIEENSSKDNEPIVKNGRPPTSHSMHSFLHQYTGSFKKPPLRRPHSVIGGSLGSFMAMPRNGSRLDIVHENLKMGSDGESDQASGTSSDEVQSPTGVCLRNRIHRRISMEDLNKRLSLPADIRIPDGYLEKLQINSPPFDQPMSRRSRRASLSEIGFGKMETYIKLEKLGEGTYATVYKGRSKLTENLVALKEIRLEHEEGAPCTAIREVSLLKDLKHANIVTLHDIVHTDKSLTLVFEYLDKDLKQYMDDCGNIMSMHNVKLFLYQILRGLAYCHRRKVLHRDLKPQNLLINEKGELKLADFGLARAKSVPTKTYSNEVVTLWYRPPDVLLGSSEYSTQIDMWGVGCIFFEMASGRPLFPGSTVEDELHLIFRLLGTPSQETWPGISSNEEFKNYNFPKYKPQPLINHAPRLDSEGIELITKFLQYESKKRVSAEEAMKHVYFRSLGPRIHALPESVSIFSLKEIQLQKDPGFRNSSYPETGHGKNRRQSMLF

[11] = target: Myosin light chain kinase, smooth muscle (Homo sapiens) (UniProt Q15746); assay: Competitive binding affinity to MLCK (unknown origin) at 10 uM in presence of ATP relative to control
[12] = target: MAP kinase-interacting serine/threonine-protein kinase 1 (Homo sapiens, UniProt Q9BUB5); assay: Competitive binding affinity to MKNK1 (unknown origin) at 10 uM in presence of ATP relative to control
Chain of MAP kinase-interacting serine/threonine-protein kinase 1 (Q9BUB5 whole entry, looked up): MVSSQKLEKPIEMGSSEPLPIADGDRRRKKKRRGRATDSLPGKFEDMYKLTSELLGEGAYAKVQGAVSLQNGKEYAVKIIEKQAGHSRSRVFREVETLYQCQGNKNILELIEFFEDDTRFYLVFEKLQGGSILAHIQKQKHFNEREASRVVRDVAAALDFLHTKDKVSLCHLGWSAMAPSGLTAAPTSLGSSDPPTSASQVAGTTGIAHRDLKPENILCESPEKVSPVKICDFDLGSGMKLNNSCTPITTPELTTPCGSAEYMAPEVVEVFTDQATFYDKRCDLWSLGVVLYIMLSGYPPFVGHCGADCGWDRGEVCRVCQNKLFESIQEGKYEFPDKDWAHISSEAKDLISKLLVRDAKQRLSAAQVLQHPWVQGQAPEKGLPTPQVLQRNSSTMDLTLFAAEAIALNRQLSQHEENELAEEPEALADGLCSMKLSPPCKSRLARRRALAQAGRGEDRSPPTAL

[13] = target: Myosin-IIIa (Homo sapiens) (UniProt Q8NEV4); assay: Competitive binding affinity to MYO3A (unknown origin) at 10 uM in presence of ATP relative to control
Chain of Myosin-IIIa (Homo sapiens) (Q8NEV4 whole entry): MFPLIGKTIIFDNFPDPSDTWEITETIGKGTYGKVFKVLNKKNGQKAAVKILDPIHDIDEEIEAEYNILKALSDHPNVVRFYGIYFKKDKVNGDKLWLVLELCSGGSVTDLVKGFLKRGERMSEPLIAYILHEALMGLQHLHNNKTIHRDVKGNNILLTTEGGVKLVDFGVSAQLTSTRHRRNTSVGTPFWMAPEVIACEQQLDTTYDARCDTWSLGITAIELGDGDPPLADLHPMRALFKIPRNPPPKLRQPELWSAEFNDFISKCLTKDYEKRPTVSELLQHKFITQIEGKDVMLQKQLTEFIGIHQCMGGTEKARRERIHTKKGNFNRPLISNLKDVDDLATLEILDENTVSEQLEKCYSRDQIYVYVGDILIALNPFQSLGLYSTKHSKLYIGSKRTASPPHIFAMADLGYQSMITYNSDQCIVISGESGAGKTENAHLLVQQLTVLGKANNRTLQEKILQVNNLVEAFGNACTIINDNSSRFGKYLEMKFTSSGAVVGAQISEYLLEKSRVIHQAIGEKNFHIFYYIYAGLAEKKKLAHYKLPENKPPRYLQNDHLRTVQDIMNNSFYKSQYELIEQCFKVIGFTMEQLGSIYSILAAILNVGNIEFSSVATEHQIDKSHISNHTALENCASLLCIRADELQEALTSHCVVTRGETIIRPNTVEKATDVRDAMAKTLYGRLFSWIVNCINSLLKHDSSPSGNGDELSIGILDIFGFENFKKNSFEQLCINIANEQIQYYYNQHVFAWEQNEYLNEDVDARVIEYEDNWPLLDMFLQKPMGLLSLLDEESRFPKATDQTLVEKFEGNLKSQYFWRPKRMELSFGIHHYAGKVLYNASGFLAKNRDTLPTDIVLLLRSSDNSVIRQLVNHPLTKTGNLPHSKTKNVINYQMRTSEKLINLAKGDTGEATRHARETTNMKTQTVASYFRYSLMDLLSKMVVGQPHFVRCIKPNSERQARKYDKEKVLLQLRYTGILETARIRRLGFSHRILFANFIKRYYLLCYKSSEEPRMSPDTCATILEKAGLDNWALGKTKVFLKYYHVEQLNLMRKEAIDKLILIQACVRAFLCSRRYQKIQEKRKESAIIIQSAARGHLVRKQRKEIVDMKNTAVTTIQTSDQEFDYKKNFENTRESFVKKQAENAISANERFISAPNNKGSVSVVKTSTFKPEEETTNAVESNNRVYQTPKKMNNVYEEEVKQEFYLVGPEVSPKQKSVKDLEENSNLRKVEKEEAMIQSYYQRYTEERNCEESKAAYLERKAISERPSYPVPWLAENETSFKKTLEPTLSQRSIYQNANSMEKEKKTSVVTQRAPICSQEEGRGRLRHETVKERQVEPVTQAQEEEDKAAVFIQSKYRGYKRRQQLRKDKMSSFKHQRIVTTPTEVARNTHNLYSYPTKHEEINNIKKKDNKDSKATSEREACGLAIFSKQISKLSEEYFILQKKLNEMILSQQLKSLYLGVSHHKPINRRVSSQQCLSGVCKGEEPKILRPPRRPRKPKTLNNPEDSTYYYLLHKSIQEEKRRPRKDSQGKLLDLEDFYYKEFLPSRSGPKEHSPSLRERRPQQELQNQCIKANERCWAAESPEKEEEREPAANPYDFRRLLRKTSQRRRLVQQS

[14] = target: TGF-beta receptor type-2 (Homo sapiens) (UniProt P37173); assay: Competitive binding affinity to TGFBR2 (unknown origin) at 10 uM in presence of ATP relative to control
Chain of TGF-beta receptor type-2 (Homo sapiens) (P37173 whole entry): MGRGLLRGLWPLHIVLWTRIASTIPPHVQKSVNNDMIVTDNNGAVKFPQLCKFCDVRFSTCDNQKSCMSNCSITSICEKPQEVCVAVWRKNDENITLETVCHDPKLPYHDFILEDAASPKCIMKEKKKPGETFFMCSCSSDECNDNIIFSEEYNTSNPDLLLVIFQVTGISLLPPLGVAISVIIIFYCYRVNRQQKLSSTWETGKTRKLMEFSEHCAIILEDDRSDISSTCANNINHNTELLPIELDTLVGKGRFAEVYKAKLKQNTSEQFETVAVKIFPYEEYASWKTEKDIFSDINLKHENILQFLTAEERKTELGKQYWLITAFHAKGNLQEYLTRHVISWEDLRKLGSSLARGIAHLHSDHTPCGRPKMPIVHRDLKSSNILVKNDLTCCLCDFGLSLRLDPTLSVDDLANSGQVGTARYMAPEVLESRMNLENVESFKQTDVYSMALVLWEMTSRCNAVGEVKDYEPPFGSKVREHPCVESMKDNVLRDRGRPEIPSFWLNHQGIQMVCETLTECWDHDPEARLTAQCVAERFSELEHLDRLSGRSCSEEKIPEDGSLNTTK

inhibition [1] [%] | inhibition [2] [%] | inhibition [3] [%] | inhibition [4] [%] | inhibition [5] [%] | inhibition [6] [%] | inhibition [7] [%] | inhibition [8] [%] | inhibition [9] [%] | inhibition [10] [%] | inhibition [11] [%] | inhibition [12] [%] | inhibition [13] [%] | inhibition [14] [%] | Compound
100 | 94 | < 50 | < 50 | < 50 | 100 | < 50 | – | – | – | – | – | – | – | O[C@H]1CC[C@H](Nc2nccc(-c3n[nH]c4ccccc34)n2)CC1
– | – | – | – | – | – | – | – | – | – | – | > 85 | – | – | CS(=O)(=O)CCCOc1cccc2c1ccn2-c1ccnc(N[C@H]2CC[C@H](C(=O)N3CCC(O)CC3)CC2)n1

The remaining lines, values behind:

Compound | inhibition [1] [%] | inhibition [2] [%] | inhibition [3] [%] | inhibition [4] [%] | inhibition [5] [%] | inhibition [6] [%] | inhibition [7] [%] | inhibition [8] [%] | inhibition [9] [%] | inhibition [10] [%] | inhibition [11] [%] | inhibition [12] [%] | inhibition [13] [%] | inhibition [14] [%]
O[C@H]1CC[C@H](Nc2nccc(-n3ccc4ccccc43)n2)CC1 | < 50 | < 50 | < 50 | < 50 | < 50 | 91 | < 50 | < 50 | < 50 | 73 | 65 | < 50 | < 50 | < 50
O[C@H]1CC[C@H](Nc2nccc(-n3nnc4ccccc43)n2)CC1 | 66 | 94 | < 50 | < 50 | < 50 | 100 | < 50 | < 50 | 94 | 88 | 88 | 97 | < 50 | 96
O[C@H]1CC[C@H](Nc2nccc(-n3ncc4ccccc43)n2)CC1 | 78 | 74 | < 50 | 99 | < 50 | 96 | < 50 | < 50 | < 50 | 78 | < 50 | 70 | < 50 | < 50
